# Test results as given in ChEMBL document CHEMBL2331506, “Design, synthesis, antiviral and cytostatic evaluation of novel isoxazolidine nucleotide analogues with a carbamoyl linker” (Bioorg Med Chem, 2013).
# The source made the active and inactive calls. The rule behind the calls is not given here.
# Legend:
# [1] = system: Vero; assay: Cytotoxicity against african green monkey Vero cells assessed as alteration of cell morphology up to 100 uM by microscopic analysis; format: cell-based; conditions: chlorocebus sabaeus
# In short: (§1)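 Uninfected host-cell cultures were exposed to compound and examined by microscopy. Cytotoxicity was expressed as the minimum cytotoxic concentration (MCC) causing a microscopically detectable alteration of normal cell morphology.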
# [2] = system: Human immunodeficiency virus 2; assay: Antiviral activity against Human immunodeficiency virus 2 ROD infected in human CEM cells assessed as reduction of virus-induced giant cell formation at 250 uM after 4 to 5 days; format: functional, organism-based; conditions: CCRF-CEM
# In short: (§2)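 CEM cells at 3 × 10^5 cells/mL were infected with HIV at 100 CCID50 per mL in the presence of compound dilutions. They were held 4–5 days at 37 °C in humidified CO2. Syncytium (giant cell) formation was scored microscopically, and EC50 was taken as the concentration inhibiting giant cell formation by 50%.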
# [3] = system: Influenza B virus; assay: Antiviral activity against Influenza B virus infected in dog MDCK cells assessed as reduction of virus-induced cytopathogenicity at 250 uM; format: functional, organism-based
# In short: (§3)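 Confluent cell monolayers were infected with 100 CCID50 of virus while exposed to varying compound concentrations. Cytopathicity was scored once it was complete in untreated infected controls. EC50 was taken as the concentration that reduced virus-induced cytopathogenicity by 50%.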
# [4] = system: HeLa; assay: Cytotoxicity against human HeLa cells assessed as alteration of cell morphology up to 100 uM by microscopic analysis; format: cell-based; in short: as §1
# [5] = system: Human alphaherpesvirus 1; assay: Antiviral activity against thymidine kinase-deficient, ACV-resistant Herpes simplex virus 1 KOS infected in human HEL cells assessed as reduction of virus-induced cytopathogenicity at 250 uM; format: functional, organism-based; in short: as §3
# [6] = system: HEL; assay: Cytotoxicity against human HEL cells assessed as alteration of cell morphology up to 100 uM by microscopic analysis; format: cell-based; in short: as §1
# [7] = system: Human immunodeficiency virus 1; assay: Antiviral activity against Human immunodeficiency virus 1 3B infected in human CEM cells assessed as reduction of virus-induced giant cell formation at 250 uM after 4 to 5 days; format: functional, organism-based; conditions: CCRF-CEM; in short: as §2
# [8] = system: Influenza A virus; assay: Antiviral activity against Influenza A virus H3N2 infected in dog MDCK cells assessed as reduction of virus-induced cytopathogenicity at 250 uM; format: functional, organism-based; in short: as §3
# [9] = system: MDCK; assay: Cytotoxicity against dog MDCK cells assessed as alteration of cell morphology up to 100 uM by microscopic analysis; format: cell-based, Canis lupus familiaris; in short: as §1
# [10] = system: Human alphaherpesvirus 1; assay: Antiviral activity against Herpes simplex virus 1 KOS infected in human HEL cells assessed as reduction of virus-induced cytopathogenicity at 250 uM; format: functional, organism-based
# In short: (§4)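 Confluent monolayers (HEL fibroblasts, Vero, or HeLa cells as listed) were infected with 100 CCID50 of virus in the presence of varying compound concentrations. Virus-induced cytopathicity or plaque formation was scored once cytopathicity was complete in untreated infected controls. EC50 was taken as the concentration reducing cytopathogenicity or plaque formation by 50%.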
# [11] = Cytotoxicity against cat CRFK cells assessed as alteration of cell morphology up to 100 uM by microscopic analysis; format: cell-based, Felis catus; in short: as §1
# [12] = system: Mammalian orthoreovirus 1; assay: Antiviral activity against Reovirus 1 infected in african green monkey Vero cells assessed as reduction of virus-induced cytopathogenicity at 250 uM; format: functional, organism-based; in short: as §4
# [13] = system: Human alphaherpesvirus 2; assay: Antiviral activity against Herpes simplex virus 2 G infected in human HEL cells assessed as reduction of virus-induced cytopathogenicity at 250 uM; format: functional, organism-based; conditions: strain G; in short: as §4
# [14] = system: Influenza A virus; assay: Antiviral activity against Influenza A virus H1N1 infected in dog MDCK cells assessed as reduction of virus-induced cytopathogenicity at 250 uM; format: functional, organism-based; in short: as §3
# [15] = system: Human respirovirus 3; assay: Antiviral activity against Parainfluenza virus 3 infected in african green monkey Vero cells assessed as reduction of virus-induced cytopathogenicity at 250 uM; format: functional, organism-based; in short: as §4
# [16] = system: Punta Toro virus; assay: Antiviral activity against Punta Toro virus infected in african green monkey Vero cells assessed as reduction of virus-induced cytopathogenicity at 250 uM; format: functional, organism-based; in short: as §4
# [17] = system: Vesicular stomatitis virus; assay: Antiviral activity against Vesicular stomatitis virus infected in human HeLa cells assessed as reduction of virus-induced cytopathogenicity at 250 uM; format: functional, organism-based; in short: as §3
# [18] = system: Respiratory syncytial virus; assay: Antiviral activity against Respiratory syncytial virus long infected in human HeLa cells assessed as reduction of virus-induced cytopathogenicity at 250 uM; format: functional, organism-based; in short: as §4
# [19] = system: Vesicular stomatitis virus; assay: Antiviral activity against Vesicular stomatitis virus infected in human HEL cells assessed as reduction of virus-induced cytopathogenicity at 250 uM; format: functional, organism-based; in short: as §3
# [20] = system: Sindbis virus; assay: Antiviral activity against Sindbis virus infected in african green monkey Vero cells assessed as reduction of virus-induced cytopathogenicity at 250 uM; format: functional, organism-based; in short: as §4
# [21] = system: Coxsackievirus B4; assay: Antiviral activity against Coxsackievirus B4 infected in african green monkey Vero cells assessed as reduction of virus-induced cytopathogenicity at 250 uM; format: functional, organism-based; in short: as §4
# [22] = system: Feline coronavirus; assay: Antiviral activity against Feline coronavirus infected in cat CRFK cells assessed as reduction of virus-induced cytopathogenicity at 250 uM; format: functional, organism-based
# [23] = system: Felid alphaherpesvirus 1; assay: Antiviral activity against Feline herpes virus infected in cat CRFK cells assessed as reduction of virus-induced cytopathogenicity at 250 uM; format: functional, organism-based
Structure (SMILES),Activity [1],inhibition [2],inhibition [3],Activity [4],inhibition [5],Activity [6],inhibition [7],inhibition [8],Activity [9],inhibition [10],Activity [11],inhibition [12],inhibition [13],inhibition [14],inhibition [15],inhibition [16],inhibition [17],inhibition [18],inhibition [19],inhibition [20],further results
CCOc1ccc(NC(=O)[C@H]2C[C@H](P(=O)(OCC)OCC)N(C)O2)cc1 (mixture of isomers),Non-toxic,inactive,inactive,Non-toxic,inactive,Non-toxic,inactive,inactive,Non-toxic,inactive,Non-toxic,inactive,inactive,inactive,inactive,inactive,inactive,inactive,inactive,inactive,inhibition [21]: inactive; inhibition [22]: inactive; inhibition [23]: inactive
CCOP(=O)(OCC)[C@H]1C[C@H](C(=O)Nc2cc(OC)cc(OC)c2)ON1C (mixture of isomers),Non-toxic,inactive,inactive,Non-toxic,inactive,Non-toxic,inactive,inactive,Non-toxic,inactive,Non-toxic,inactive,inactive,inactive,inactive,inactive,inactive,inactive,inactive,inactive,inhibition [21]: inactive; inhibition [22]: inactive; inhibition [23]: inactive
CCOP(=O)(OCC)[C@@H]1C[C@H](C(=O)Nc2cc(OC)cc(OC)c2)ON1C (mixture of isomers),Non-toxic,inactive,inactive,Non-toxic,inactive,Non-toxic,inactive,inactive,Non-toxic,inactive,Non-toxic,inactive,inactive,inactive,inactive,inactive,inactive,inactive,inactive,inactive,inhibition [21]: inactive; inhibition [22]: inactive; inhibition [23]: inactive
CCOP(=O)(OCC)[C@@H]1C[C@H](C(=O)Nc2ccccc2C(C)=O)ON1C (mixture of isomers),Non-toxic,inactive,inactive,Non-toxic,inactive,Non-toxic,inactive,inactive,Non-toxic,inactive,Non-toxic,inactive,inactive,inactive,inactive,inactive,inactive,inactive,inactive,inactive,inhibition [21]: inactive; inhibition [22]: inactive; inhibition [23]: inactive
CCOP(=O)(OCC)[C@H]1C[C@H](C(=O)Nc2cccc(C(C)=O)c2)ON1C (mixture of isomers),Non-toxic,inactive,inactive,Non-toxic,inactive,Non-toxic,inactive,inactive,Non-toxic,inactive,Non-toxic,inactive,inactive,inactive,inactive,inactive,inactive,inactive,inactive,inactive,inhibition [21]: inactive; inhibition [22]: inactive; inhibition [23]: inactive
CCOP(=O)(OCC)[C@@H]1C[C@H](C(=O)Nc2cccc(C)c2)ON1C (mixture of isomers),Non-toxic,inactive,inactive,Non-toxic,inactive,Non-toxic,inactive,inactive,Non-toxic,inactive,Non-toxic,inactive,inactive,inactive,inactive,inactive,inactive,inactive,inactive,inactive,inhibition [21]: inactive; inhibition [22]: inactive; inhibition [23]: inactive
CCOP(=O)(OCC)[C@@H]1C[C@H](C(=O)Nc2ccc(C)cc2)ON1C (mixture of isomers),Non-toxic,inactive,inactive,Non-toxic,inactive,Non-toxic,inactive,inactive,Non-toxic,inactive,Non-toxic,inactive,inactive,inactive,inactive,inactive,inactive,inactive,inactive,inactive,inhibition [21]: inactive; inhibition [22]: inactive; inhibition [23]: inactive
CCOP(=O)(OCC)[C@@H]1C[C@H](C(=O)Nc2cccc(OC)c2)ON1C (mixture of isomers),Non-toxic,inactive,inactive,Non-toxic,inactive,Non-toxic,inactive,inactive,Non-toxic,inactive,Non-toxic,inactive,inactive,inactive,inactive,inactive,inactive,inactive,inactive,inactive,inhibition [21]: inactive; inhibition [22]: inactive; inhibition [23]: inactive
